Screens as filed in PubChem BioAssay.
697 NFkB inh: inhibitors of the PMA/ionomycin-induced NF-kB reporter in 697 B cells | 697 B-cell NF-kB luciferase reporter, 16 h | inhibition, % at 4 µM | 0.33% of 330,000 active | AID 435022; in the data active = inhibition above about 35%
Jurkat NFkB inh: lowers PMA/ionomycin-induced NF-kB signal in Jurkat cells | PMA/ionomycin-induced NF-kB luciferase reporter, luminescence | 0.53% of 330,000 active | inhibition, % at 4 µM; in the data active = inhibition above about 50%
hiPSC survival: hiPSC single-cell survival enhancement; ATPlite luminescence; 100% = ROCK inhibitor wells, 0% = DMSO; survival enhancement, % at 20 µM; 0.044% of 360,000 active; AID 602274; in the data active = survival enhancement above about 18%;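 also: cells exposed to compounds for 16 hours before the ATP read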
H9c2 TAG inh: reduces triacylglycerol accumulation in H9c2 cells; Nile Red lipid (TAG) fluorescence; cells loaded with 200 µM oleic acid; AID 651582; inhibition, % at 12.5 µM; 0.66% of 230,000 active;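 active = pattern-corrected inhibition of lipid staining of at least 50% with the nuclear-stain viability signal not falling by more than 50%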;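 also: 0% = DMSO wells and 100% = triacsin C control wells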
Hep lipid drop: modulators of hepatic lipid droplet formation | AML12 mouse hepatocytes, oleate lipid droplets, BODIPY imaging | AID 1656 | inhibition, % at 6.5 µM | 0.4% of 240,000 active;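 active = lipid droplet intensity inhibited by at least 50%, with more than 500 cells counted; inconclusive = wells with under 300 cells, treated as cytotoxic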
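Test system: AML12 hepatocytes (mouse); reagent: oleate loading, 100 µM; dosing: one dose, 6.5 µM compound; incubation: overnight exposure; signal: fluorescence imaging, 20x objective, two fields per well; read-out basis: % inhibition of corrected integrated BODIPY droplet signal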
Gli-Sufu block: antagonists of Gli-Sufu signaling. Sufu-KO-LIGHT fibroblasts, Gli luciferase reporter luminescence. inhibition, % at 5 µM. 0.74% of 340,000 active;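 active = inhibition above about 55%, limit read from the data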;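 also: 0% = DMSO-treated cells and 100% = wells with medium but no cells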
Jurkat NFkB conf: inhibitors of the PMA/ionomycin-induced NF-kB reporter in Jurkat cells, retest | shares compounds with Jurkat NFkB inh | Jurkat NF-kB luciferase, 16 h | inhibition, % at 4 µM | 27% of 2,700 active;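 active = inhibition reaching about 45% at 4 µM in either replicate, limit read from the data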;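 also: plate controls were PMA/ionomycin stimulated DMSO wells for no effect and unstimulated DMSO wells for full effect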
697 NFkB conf: inhibitors of the PMA/ionomycin-induced NF-kB reporter in 697 B cells, retest. shares compounds with 697 NFkB inh. 697 B-cell NF-kB luciferase, 16 h. inhibition, % at 4 µM. 35% of 2,000 active. AID 449746; in the data active = inhibition mostly above about 28%, no sharp cut-off; inactive = mostly below about 22%
Gli-Sufu confirm: Gli-SUFU antagonism confirmation, single concentration; Sufu-KO-LIGHT cells, Gli luciferase reporter, luminescence; shares compounds with Gli-Sufu block; 40% of 2,500 active; inhibition, % at 5 µM; AID 602428;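 active = mean inhibition at 5 µM reaching about 45%, limit read from the data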;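 also: plate controls were DMSO-treated cells for no effect and wells lacking cells for full effect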
Gli cytotox: cytotoxicity counter-screen for Gli-SUFU antagonists | shares compounds with Gli-Sufu block | Sufu-KO-LIGHT cells cytotoxicity, ATP luminescence | cytotoxicity, % at 5 µM | 32% of 2,500 active;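 active = mean cytotoxicity at 5 µM above about 25%, limit read from the data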;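 also: cells exposed to compound overnight for roughly 16 to 18 hours; plate controls were DMSO wells with cells for no effect and medium without cells for full effect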
Wnt3a counter: Wnt3a reporter inhibition counter-screen; shares compounds with Gli-Sufu block; Wnt-LIGHT cells, Wnt3a-driven luciferase reporter, luminescence; inhibition, % at 6.25 µM; 20% of 2,500 active;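 active = mean inhibition above about 25%, limit read from the data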
The depositor's hits bear a star; i = inactive; ? = inconclusive; nt = no result given. This is a sample that favours compounds with a hit; in the whole collection about 1.8% have one here.

SMILES | 697 NFkB inh | Jurkat NFkB inh | hiPSC survival | H9c2 TAG inh | Hep lipid drop | Gli-Sufu block | Jurkat NFkB conf | Gli-Sufu confirm | Gli cytotox | Wnt3a counter | others
Cc1cccc(NC(=O)c2cc3ccccc3oc2=O)c1 | -138 | -154 | -1 | -4 | 7 | -77 | -97 | nt | nt | nt
CC(=O)NC(c1ccc(C(C)C)cc1)c1ccc2cccnc2c1O (stereo unspecified) | -32 | 51* | 0 | nt | 5 | 90* | 74* | 83* | 50* | 73*
Cn1nc(CC(=O)Nc2ccc3c(c2)OCCO3)c2ccccc2c1=O | 43* | 52* | -1 | -32 | -55 | 66* | 66* | 68* | 31* | 41* | 697 NFkB conf=41*
O=C(Nc1ccc2ccccc2c1)c1ccccc1F | -328 | -221 | 2 | -2 | 6 | -91 | -135 | nt | nt | nt | 697 NFkB conf=-322
COc1ccc(C2=NOC(C(=O)NCc3ccccc3)C2)cc1 (stereo unspecified) | -92 | 64* | -2 | nt | nt | 55* | 14 | 38 | 54* | -31
CSc1nc(N)n2nc(-c3ccc(Cl)cc3)cc2n1 | -206 | -165 | -1 | 0 | 14 | -54 | -90 | nt | nt | nt
COc1ccccc1N=C(C)C1=C(O)CC(c2ccccc2)CC1=O (stereo unspecified) | 9 | 69* | -1 | 27 | ? | 56* | 42 | 54* | 63* | -35
O=C1C(Nc2ccccc2)=C/C(=N/S(=O)(=O)c2cccs2)c2ccccc21 | nt | nt | -4 | nt | -2 | 35 | nt | nt | nt | nt
COc1ccc(/C=C/C(=O)c2cc(F)ccc2OC(=O)c2ccc(OC)c(OC)c2)cc1OC | 14 | 17 | -2 | 17 | 36 | 0 | nt | nt | nt | nt
CCOC(=O)/C(C#N)=C/c1cc(C)n(-c2ccccc2)c1C | -289 | -81 | -1 | 2 | 3 | -21 | nt | nt | nt | nt | 697 NFkB conf=-115
Cc1ccc(S(=O)(=O)NCc2ccncc2)cc1C | 22 | 52* | -1 | -10 | -40 | 74* | 55* | 73* | 26* | 36*
COc1ccc(NS(=O)(=O)c2cccc(NC(=O)c3ccc(Cl)nc3)c2)cc1 | 64* | 72* | -3 | -16 | nt | 69* | 67* | 68* | 41* | 16 | 697 NFkB conf=54*
COC(=O)C1=C(CN2CCCc3ccccc32)NC(=O)NC1c1ccc(F)cc1 (stereo unspecified) | 1 | 54* | -2 | nt | nt | 82* | 79* | 36 | 19 | 72*
CCCCCCCOc1ccc(OC(=O)c2ccncc2)cc1 | -92 | 80* | 3 | nt | -1 | 74* | 55* | 63* | 20 | 10
CN=c1scc(C)n1/N=C/c1ccc(O)cc1O | -290 | -165 | -3 | 6 | nt | -66 | -110 | nt | nt | nt | 697 NFkB conf=-250
O=C(Nc1ncc(Cc2ccccc2)s1)c1cccs1 | -326 | -173 | -3 | -1 | nt | 3 | -116 | nt | nt | nt | 697 NFkB conf=-248
Cc1cc(N2CCCCC2)n2ncc(-c3ccccc3)c2n1 | i | -185 | -2 | 7 | 0 | -24 | -63 | nt | nt | nt | 697 NFkB conf=-418
Cc1cccc(N(C)S(=O)(=O)c2ccc(-c3cnc(C4CC4)o3)cc2)c1 | -122 | 62* | -1 | nt | ? | 59* | 54* | 57* | 55* | -15
Cn1nc(CC(=O)Nc2ccc(N3CCN(C(=O)OC(C)(C)C)CC3)cc2)c2ccccc2c1=O | 46* | 55* | -2 | -28 | 18 | 66* | 53* | 78* | 39* | 37* | 697 NFkB conf=1
Cc1cc(Cl)c2oc(C(=O)N3CCN(c4ccncc4)CC3)c(C)c2c1 | -50 | 61* | 0 | -2 | -51 | 68* | 15 | 26 | 23 | -36
NS(=O)(=O)c1ccc(NC2=CC(c3ccc([N+](=O)[O-])cc3)N(c3ccc(S(N)(=O)=O)cc3)C2=O)cc1 (stereo unspecified) | 5 | -2 | 0 | 0 | -3 | 0 | nt | nt | nt | nt
Cc1cc(N2CCCCC2)n2ncc(-c3ccc(Cl)cc3)c2n1 | -309 | -189 | 1 | 31 | nt | -11 | -80 | nt | nt | nt | 697 NFkB conf=-214
C#CC[N+](C)(C)CCCCCCCCCCCC | 30 | 71* | -1 | -20 | -34 | 84* | 52* | 81* | 28* | 22
COc1ccc(NS(=O)(=O)c2ccc(-c3cnc(C4CC4)o3)cc2)cc1OC | 17 | 57* | 0 | nt | -7 | 72* | 68* | 71* | 59* | 29*
Cc1ccc(OCCN2CCN(c3ncnc4sc(C)c(C)c34)CC2)cc1 | 43* | 67* | 1 | nt | -18 | 73* | 66* | 73* | 31* | 15 | 697 NFkB conf=56*
SMILES | 697 NFkB inh | Jurkat NFkB inh | hiPSC survival | H9c2 TAG inh | Hep lipid drop | Gli-Sufu block | Jurkat NFkB conf | Gli-Sufu confirm | Gli cytotox | Wnt3a counter | others
O=C(Oc1ccc2ccccc2c1Br)N1CCCCCC1 | i | -308 | -4 | -1 | nt | -69 | -103 | nt | nt | nt | 697 NFkB conf=i
CC1CCCN(c2ncnc3c2cnn3-c2ccc(Cl)cc2)C1 (stereo unspecified) | -8 | 60* | -3 | -20 | -13 | 81* | 87* | 92* | 67* | 106*
COc1ccc(NC(=O)CCS(=O)(=O)c2ccc3c(c2)oc(=O)n3C)cc1 | 8 | 14 | 1 | nt | 12 | -4 | nt | nt | nt | nt
O=C(Nc1ccc(Cl)c(Cl)c1)c1ccc2c(c1)OCO2 | -370 | -205 | 0 | nt | -4 | -111 | -174 | nt | nt | nt | 697 NFkB conf=-320
COc1ccc(CN2CCC(C(=O)Nc3ccc(Oc4cccnc4)cc3)CC2)c(C)c1C | -41 | 54* | 0 | nt | -8 | 60* | 31 | 38 | 4 | 2
CN1CCN(Cc2cn(C)nc2-c2ccccc2F)CC1c1ccccc1 (stereo unspecified) | 21 | -2 | 0 | -3 | -2 | 19 | nt | nt | nt | nt
COc1ccc(-c2c(C#N)c(N)nc3c2CCc2ccccc2-3)cc1OC | 24 | 67* | nt | nt | nt | 54 | 44 | 56* | 18 | -8
COC(=O)Cc1ccc(NC(=O)c2ccc(C(C)(C)C)cc2)cc1 | 77* | 64* | -4 | 72* | 9 | 72* | 79* | 77* | 45* | 102* | 697 NFkB conf=74*
COCC(=O)Nc1c(C(=O)Nc2ccc3c(c2)OCCO3)oc2ccccc12 | -110 | -176 | 0 | -5 | 2 | -122 | -95 | nt | nt | nt
C#CCn1c(S(=O)(=O)Cc2ccc(F)cc2)nc(-c2ccccc2)c1-c1ccccc1 | i | -84 | 4 | nt | 12 | 8 | nt | nt | nt | nt | 697 NFkB conf=i
COc1cccc2oc3cc(C#CC4(O)CCCCC4)ccc3c(=O)c12 | -352 | -213 | -3 | -8 | -8 | -34 | -99 | nt | nt | nt | 697 NFkB conf=-443
